According to ChEMBL document CHEMBL1138477, “8-(4-Methoxyphenyl)pyrazolo[1,5-a]-1,3,5-triazines: selective and centrally active corticotropin-releasing factor receptor-1 (CRF1) antagonists” (J Med Chem, 2009):
Active and inactive are the calls of the source. The calls are words filed in the database; no cut-off is given here.

How the values were obtained:
Canis familiaris [1] = experiment: Ex vivo displacement of [125I]Tyr0-ovine CRF from CRF1 receptor in dog at 5 mg/kg, po measured in plasma after 10 hrs; format: functional; details: Canis lupus familiaris
Summary of the method: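 Beagle dogs given 5 mg/kg po (free base), in Labrafil or Tween-80/0.5% methylcellulose 1:99; plasma drawn 2 and 10 h postdose, diluted 10-fold in binding buffer, and tested for inhibition of 125I-Tyr0-ovine-CRF binding to rat receptors; mean ± SD, n = 3.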

[2] = target: T1, Corticotropin-releasing factor receptor 2 (Homo sapiens, UniProt Q13324); experiment: Binding affinity to human CRF2alpha receptor
T1 sequence (Q13324 whole entry): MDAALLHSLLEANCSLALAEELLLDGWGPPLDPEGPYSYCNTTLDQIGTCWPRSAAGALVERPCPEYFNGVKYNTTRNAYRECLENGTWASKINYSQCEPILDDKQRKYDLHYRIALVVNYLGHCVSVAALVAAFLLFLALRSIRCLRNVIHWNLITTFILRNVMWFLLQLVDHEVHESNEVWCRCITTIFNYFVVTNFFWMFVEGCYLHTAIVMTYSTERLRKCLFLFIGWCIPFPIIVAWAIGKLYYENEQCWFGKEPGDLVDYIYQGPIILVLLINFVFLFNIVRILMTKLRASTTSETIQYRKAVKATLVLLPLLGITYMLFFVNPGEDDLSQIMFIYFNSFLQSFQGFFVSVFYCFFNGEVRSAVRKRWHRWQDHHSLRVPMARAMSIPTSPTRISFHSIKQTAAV

[3] = target: T2, Alpha-1A adrenergic receptor (Homo sapiens, UniProt P35348); experiment: Binding affinity to adrenergic Alpha-1A receptor
T2 sequence (P35348 whole entry): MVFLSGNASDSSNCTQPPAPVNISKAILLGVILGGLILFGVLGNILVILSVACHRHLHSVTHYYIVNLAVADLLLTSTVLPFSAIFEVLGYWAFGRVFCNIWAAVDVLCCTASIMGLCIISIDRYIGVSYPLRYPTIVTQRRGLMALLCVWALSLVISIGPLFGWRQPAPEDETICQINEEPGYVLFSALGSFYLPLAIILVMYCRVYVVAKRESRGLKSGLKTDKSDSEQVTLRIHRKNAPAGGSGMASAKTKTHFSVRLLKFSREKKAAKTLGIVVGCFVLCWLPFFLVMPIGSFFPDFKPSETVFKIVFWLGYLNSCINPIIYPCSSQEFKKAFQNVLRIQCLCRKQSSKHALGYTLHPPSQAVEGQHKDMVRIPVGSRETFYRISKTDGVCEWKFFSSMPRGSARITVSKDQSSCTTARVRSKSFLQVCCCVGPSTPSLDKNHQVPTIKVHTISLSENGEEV

[4] = target: T3, Alpha-1B adrenergic receptor (Homo sapiens, UniProt P35368); experiment: Binding affinity to adrenergic alpha-1b receptor
T3 sequence (P35368 whole entry): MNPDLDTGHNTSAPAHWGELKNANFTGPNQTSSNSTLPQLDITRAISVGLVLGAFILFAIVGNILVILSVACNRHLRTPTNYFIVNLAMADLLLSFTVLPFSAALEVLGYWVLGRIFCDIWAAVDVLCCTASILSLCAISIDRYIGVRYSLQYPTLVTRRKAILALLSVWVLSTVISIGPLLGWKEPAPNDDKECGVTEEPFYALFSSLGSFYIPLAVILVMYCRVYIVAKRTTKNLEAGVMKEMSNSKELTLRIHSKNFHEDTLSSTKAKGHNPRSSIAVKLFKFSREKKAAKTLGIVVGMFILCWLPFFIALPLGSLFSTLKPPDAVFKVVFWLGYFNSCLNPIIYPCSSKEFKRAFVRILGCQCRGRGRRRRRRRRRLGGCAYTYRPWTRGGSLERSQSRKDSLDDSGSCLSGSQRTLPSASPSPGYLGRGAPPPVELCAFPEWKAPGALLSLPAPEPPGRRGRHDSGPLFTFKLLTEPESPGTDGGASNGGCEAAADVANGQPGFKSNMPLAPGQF

[5] = target: T4, Alpha-2C adrenergic receptor (Homo sapiens, UniProt P18825); experiment: Binding affinity to adrenergic alpha2c receptor
T4 sequence (P18825 whole entry): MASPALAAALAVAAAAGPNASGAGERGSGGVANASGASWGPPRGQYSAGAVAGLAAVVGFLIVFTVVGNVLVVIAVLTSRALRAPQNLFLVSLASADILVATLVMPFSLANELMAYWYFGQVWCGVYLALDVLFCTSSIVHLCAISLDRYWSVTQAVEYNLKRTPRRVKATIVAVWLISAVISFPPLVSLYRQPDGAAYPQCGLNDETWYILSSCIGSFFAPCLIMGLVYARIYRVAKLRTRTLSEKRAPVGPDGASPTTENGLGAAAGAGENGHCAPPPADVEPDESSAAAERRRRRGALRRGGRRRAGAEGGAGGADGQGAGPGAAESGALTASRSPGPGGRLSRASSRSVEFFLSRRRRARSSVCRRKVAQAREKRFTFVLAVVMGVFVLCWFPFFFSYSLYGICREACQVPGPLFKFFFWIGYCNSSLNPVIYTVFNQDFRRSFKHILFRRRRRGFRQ

D(1A) dopamine receptor = D(1A) dopamine receptor (Homo sapiens, UniProt P21728); experiment: Binding affinity to dopamine D1 receptor
Chain of D(1A) dopamine receptor (P21728 whole entry): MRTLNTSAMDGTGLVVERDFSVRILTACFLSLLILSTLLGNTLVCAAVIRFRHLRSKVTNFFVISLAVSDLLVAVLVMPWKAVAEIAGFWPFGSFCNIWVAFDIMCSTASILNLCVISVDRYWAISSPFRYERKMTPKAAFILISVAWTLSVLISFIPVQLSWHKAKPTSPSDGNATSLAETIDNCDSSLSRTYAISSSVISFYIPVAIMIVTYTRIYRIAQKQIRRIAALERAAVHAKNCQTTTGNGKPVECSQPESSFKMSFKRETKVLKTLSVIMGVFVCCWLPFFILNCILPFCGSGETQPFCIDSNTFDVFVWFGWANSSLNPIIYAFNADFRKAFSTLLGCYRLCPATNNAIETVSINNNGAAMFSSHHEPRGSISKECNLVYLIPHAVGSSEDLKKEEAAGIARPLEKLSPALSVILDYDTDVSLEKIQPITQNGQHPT

[6] = Binding affinity to L-type calcium channel
[7] = Binding affinity to N-type calcium channel
[8] = target: T5, Corticotropin-releasing factor receptor 1 (Rattus norvegicus) (UniProt P35353); experiment: Agonist activity at CRF1 receptor in rat brain homogenates assessed as CRF-stimulted cAMP production; format: functional, tissue-based
T5 sequence (whole entry): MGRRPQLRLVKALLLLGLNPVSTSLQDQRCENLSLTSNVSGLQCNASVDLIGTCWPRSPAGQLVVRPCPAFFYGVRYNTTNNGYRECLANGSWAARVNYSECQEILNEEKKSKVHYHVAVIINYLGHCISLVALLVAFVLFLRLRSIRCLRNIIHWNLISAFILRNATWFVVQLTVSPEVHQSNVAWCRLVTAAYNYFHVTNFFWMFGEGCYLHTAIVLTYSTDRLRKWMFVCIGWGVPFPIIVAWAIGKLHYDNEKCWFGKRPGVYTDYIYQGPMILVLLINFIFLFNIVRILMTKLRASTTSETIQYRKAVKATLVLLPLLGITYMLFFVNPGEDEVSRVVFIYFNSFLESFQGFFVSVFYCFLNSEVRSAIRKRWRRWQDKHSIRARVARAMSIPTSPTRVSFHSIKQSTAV

[9] = Elimination half life in Beagle dog at 5 mg/kg, iv; format: ADME, organism-based, Canis lupus familiaris; set-up: dose 5 mg/kg, route intravenous; details: in vivo, read-out: beta t1/2 (converted)
Summary of the method: (§1)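 Male beagle dogs (8.0-11.0 kg) dosed iv or po (5 mg/kg oral suspension in 0.5% methylcellulose with 1% Tween-80); plasma sampled 0.25-24 h; liquid-liquid extraction with hexane/ether, LC/MS/MS, quantitation limit 1 ng/mL (2.42 nM); noncompartmental parameters as free base.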

[10] = Cmax in Beagle dog at 5 mg/kg, po; format: ADME, organism-based, Canis lupus familiaris; set-up: dose 5 mg/kg, route oral; details: in vivo; summary of the method: as §1
[11] = Oral bioavailability in Beagle dog at 5 mg/kg; format: ADME, organism-based, Canis lupus familiaris; details: in vivo; summary of the method: as §1
Canis familiaris [12] = experiment: Hepatic blood flow in iv dosed Beagle dog; format: ADME, organism-based, Canis lupus familiaris, Liver; details: in vivo

| SMILES | inhibition in vivo at 5 mg/kg (Canis familiaris [1]) | IC50 [2] | IC50 [3] | IC50 [4] | IC50 [5] | IC50 (D(1A) dopamine receptor) | IC50 [6] | IC50 [7] | Activity [8] | half-life [9] | Cmax [10] | bioavailability [11] | QH (Canis familiaris [12]) |
| --- | --- | --- | --- | --- | --- | --- | --- | --- | --- | --- | --- | --- | --- |
| COCCN(CCOC)c1nc(C)nc2c(-c3cc(C)c(OC)cc3C)c(C)nn12 | 44% | > 1000 nM | > 1000 nM | > 1000 nM | > 1000 nM | > 1000 nM | > 1000 nM | > 1000 nM | inactive | 40.2 h | 1220 nM | 48% | 31 mL/min/kg |
| CC[C@@H](C)Nc1nc(C)nc2c(-c3c(C)cc(OC)cc3OC)c(C)nn12 | 83% | > 1000 nM | > 1000 nM | > 1000 nM | > 1000 nM | > 1000 nM | > 1000 nM | > 1000 nM | inactive | – | – | – | 31 mL/min/kg |
| CCC(CC)Nc1nc(C)nc2c(-c3cc(F)c(OC)cc3Cl)c(C)nn12 | 66% | > 1000 nM | > 1000 nM | > 1000 nM | > 1000 nM | > 1000 nM | > 1000 nM | > 1000 nM | inactive | – | – | – | – |
| COCCN(CCOC)c1nc(C)nc2c(-c3ccc(OC)cc3C)c(C)nn12 | 37% | > 1000 nM | > 1000 nM | > 1000 nM | > 1000 nM | > 1000 nM | > 1000 nM | > 1000 nM | inactive | 27.3 h | 2380 nM | 34% | 31 mL/min/kg |
